Measured values: ChEMBL document CHEMBL4177770, “Discovery of MK-6169, a Potent Pan-Genotype Hepatitis C Virus NS5A Inhibitor with Optimized Activity against Common Resistance-Associated Substitutions” (J Med Chem, 2018)
Numbering of substitutions follows the chain as printed.

Tests used:
[1] = molecular target: T1, Nonstructural protein 5A (Hepatitis C virus) (UniProt Q5L478); assay: Inhibition of NS5A in HCV genotype 1a infected in HuH7 replicon cells assessed as decrease in viral replication after 3 days by RT-PCR method; assay type: cell-based; details: Hepatitis C virus subtype 1a
T1 sequence (whole entry): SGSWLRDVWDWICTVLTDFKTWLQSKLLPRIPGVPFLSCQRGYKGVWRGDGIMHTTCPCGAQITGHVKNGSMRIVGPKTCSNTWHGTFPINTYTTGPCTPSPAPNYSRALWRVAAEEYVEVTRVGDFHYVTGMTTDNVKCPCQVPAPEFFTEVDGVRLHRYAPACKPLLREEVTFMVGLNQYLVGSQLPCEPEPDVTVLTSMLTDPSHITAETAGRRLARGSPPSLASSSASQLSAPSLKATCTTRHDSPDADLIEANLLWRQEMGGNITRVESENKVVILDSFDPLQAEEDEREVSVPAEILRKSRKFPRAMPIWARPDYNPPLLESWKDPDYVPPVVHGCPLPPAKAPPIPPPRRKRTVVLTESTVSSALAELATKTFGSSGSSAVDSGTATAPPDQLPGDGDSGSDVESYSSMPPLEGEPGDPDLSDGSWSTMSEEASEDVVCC

[2] = molecular target: T1, Nonstructural protein 5A (Hepatitis C virus); assay: Inhibition of NS5A in HCV genotype 1b infected in HuH7 replicon cells assessed as decrease in viral replication after 3 days by RT-PCR method; assay type: cell-based; details: Hepatitis C virus subtype 1b
[3] = molecular target: T1, Nonstructural protein 5A (Hepatitis C virus); assay: Inhibition of NS5A L31M mutant in HCV genotype 2b infected in HuH7 replicon cells assessed as decrease in viral replication after 3 days by RT-PCR method; assay type: cell-based; details: Hepatitis C virus subtype 2b
[4] = molecular target: T1, Nonstructural protein 5A (Hepatitis C virus); assay: Inhibition of NS5A in HCV genotype 3a infected in HuH7 replicon cells assessed as decrease in viral replication after 3 days by RT-PCR method; assay type: cell-based; details: Hepatitis C virus subtype 3a
[5] = molecular target: T1, Nonstructural protein 5A (Hepatitis C virus); assay: Inhibition of NS5A in HCV genotype 4a infected in HuH7 replicon cells assessed as decrease in viral replication after 3 days by RT-PCR method; assay type: cell-based; details: Hepatitis C virus subtype 4a
[6] = system: T2, Nonstructural protein 5A (Hepatitis C virus), Q5L478 [Y93H]; assay: Inhibition of NS5A Y93H mutant in HCV genotype 1a infected in HuH7 replicon cells assessed as decrease in viral replication after 3 days by RT-PCR method; assay type: cell-based; details: Hepatitis C virus subtype 1a
T2 sequence (whole entry): T1 sequence (whole entry) with Y93H

[7] = molecular target: T1, Nonstructural protein 5A (Hepatitis C virus); assay: Inhibition of NS5A L31V mutant in HCV genotype 1a infected in HuH7 replicon cells assessed as decrease in viral replication after 3 days by RT-PCR method; assay type: cell-based; details: Hepatitis C virus subtype 1a
[8] = system: Hepatitis C virus subtype 1a; assay: Resistance ratio of EC90 for NS5A Y93H mutant in HCV genotype 1a infected in HuH7 replicon cells to EC90 for NS5A in HCV genotype 1a infected in HuH7 replicon cells; assay type: cell-based
[9] = system: Hepatitis C virus subtype 1a; assay: Resistance ratio of EC90 for NS5A L31V mutant in HCV genotype 1a infected in HuH7 replicon cells to EC90 for NS5A in HCV genotype 1a infected in HuH7 replicon cells; assay type: cell-based
[10] = Resistance ratio of EC90 for NS5A in HCV genotype 1b infected in HuH7 replicon cells to EC90 for NS5A in HCV genotype 1a infected in HuH7 replicon cells; assay type: cell-based
[11] = Resistance ratio of EC90 for NS5A L31M mutant in HCV genotype 2b infected in HuH7 replicon cells to EC90 for NS5A in HCV genotype 1a infected in HuH7 replicon cells; assay type: cell-based
[12] = Resistance ratio of EC90 for NS5A in HCV genotype 3a infected in HuH7 replicon cells to EC90 for NS5A in HCV genotype 1a infected in HuH7 replicon cells; assay type: cell-based
[13] = Resistance ratio of EC90 for NS5A in HCV genotype 4a infected in HuH7 replicon cells to EC90 for NS5A in HCV genotype 1a infected in HuH7 replicon cells; assay type: cell-based
[14] = Half life in Wistar Han rat at 2 mg/kg, iv by LC/MS method; assay type: ADME, organism-based; details: in vivo
Outline: (§1)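 Male Wistar Han rats, two per group, dosed IV at 2 mg/kg in 60% PEG200. Plasma was obtained by centrifuging the blood, and compound concentrations were measured by LC/MS.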

[15] = Clearance in Wistar Han rat at 2 mg/kg, iv by LC/MS method; assay type: ADME, organism-based; details: in vivo; outline: as §1
[16] = AUC in Wistar Han rat at 10 mg/kg, po by LC/MS method; assay type: ADME, organism-based; details: in vivo
Outline: (§2)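 Male Wistar Han rats, two per dosing group, dosed orally at 10 mg/kg in 10% TWEEN. Plasma was separated from collected blood by centrifugation and analysed by LC/MS.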

[17] = Cmax in Wistar Han rat at 10 mg/kg, po by LC/MS method; assay type: ADME, organism-based; set-up: dose 10 mg/kg, route oral; details: in vivo; outline: as §2
[18] = Drug level in Wistar Han rat at 10 mg/kg, po measured at 24 hrs by LC/MS method; assay type: ADME, organism-based; details: in vivo, read-out: Drug uptake; outline: as §2
[19] = Oral bioavailability in Wistar Han rat at 10 mg/kg by LC/MS method; assay type: ADME, organism-based; details: in vivo; outline: as §2

SMILES	EC90 [1]	EC90 [2]	EC90 [3]	EC90 [4]	EC90 [5]	EC90 [6]	EC90 [7]	Ratio [8]	Ratio [9]	Ratio [10]	Ratio [11]	Ratio [12]	Ratio [13]	half-life [14]	clearance [15]	AUC [16]	Cmax [17]	concentration at 24 h [18]	bioavailability [19]
COC(=O)N[C@H](C(=O)N1CCC[C@H]1c1ncc(-c2cc(F)c3c(c2)O[C@@H](c2cc4ccccc4s2)n2c-3cc3cc(-c4cnc([C@@H]5CCCN5C(=O)[C@@H](NC(=O)OC)C5CCOCC5)[nH]4)ccc32)[nH]1)C(C)C	5 pM	3 pM	57 pM	11 pM	4 pM	111 pM	8 pM	20	–	–	–	–	–	–	–	–	–	–	–
COC(=O)N[C@H](C(=O)N1CCC[C@H]1c1ncc(-c2cc(F)c3c(c2)O[C@@H](c2ccc(C(F)F)s2)n2c-3cc3cc(-c4cnc([C@@H]5CCCN5C(=O)[C@@H](NC(=O)OC)C5CCOCC5)[nH]4)ccc32)[nH]1)C(C)C	4 pM	6 pM	16 pM	10 pM	4 pM	15 pM	5 pM	< 10	< 10	< 10	< 10	< 10	< 10	–	–	–	–	–	–
CCCc1ccc([C@@H]2Oc3cc(-c4cnc([C@@H]5CCCN5C(=O)[C@@H](NC(=O)OC)C(C)C)[nH]4)cc(F)c3-c3cc4cc(-c5cnc([C@@H]6CCCN6C(=O)[C@@H](NC(=O)OC)C6CCOCC6)[nH]5)ccc4n32)s1	2 pM	6 pM	12 pM	5 pM	2 pM	9 pM	3 pM	< 10	< 10	< 10	< 10	< 10	< 10	–	–	–	–	–	–
COC(=O)N[C@H](C(=O)N1CCC[C@H]1c1ncc(-c2ccc3c(c2)cc2n3[C@H](c3ccc(C4CC4)s3)Oc3cc(-c4cnc([C@@H]5CCCN5C(=O)[C@@H](NC(=O)OC)[C@@H]5CCOC(C)(C)C5)[nH]4)cc(F)c3-2)[nH]1)C(C)C	6 pM	5 pM	31 pM	13 pM	4 pM	36 pM	1 pM	–	–	–	–	–	–	6 h	9 mL/min/kg	0.45 µM·h	40 nM	4 nM	2%
CCc1ccc([C@@H]2Oc3cc(-c4cnc([C@@H]5CCCN5C(=O)[C@@H](NC(=O)OC)C(C)C)[nH]4)cc(F)c3-c3cc4cc(-c5cnc([C@@H]6CCCN6C(=O)[C@@H](NC(=O)OC)[C@@H]6CCOC(C)(C)C6)[nH]5)ccc4n32)s1	5 pM	6 pM	28 pM	9 pM	7 pM	38 pM	3 pM	–	–	–	–	–	–	5.2 h	8 mL/min/kg	0.78 µM·h	110 nM	4 nM	3.5%
CCCc1ncc([C@@H]2Oc3cc(-c4cnc([C@@H]5CCCN5C(=O)[C@@H](NC(=O)OC)C(C)C)[nH]4)cc(F)c3-c3cc4cc(-c5cnc([C@@H]6CCCN6C(=O)[C@@H](NC(=O)OC)[C@@H]6CCOC(C)(C)C6)[nH]5)ccc4n32)s1	4 pM	5 pM	15 pM	8 pM	6 pM	18 pM	6 pM	–	–	–	–	–	–	4.5 h	21 mL/min/kg	0.08 µM·h	20 nM	1 nM	1%
COC(=O)N[C@H](C(=O)N1CCC[C@H]1c1ncc(-c2cc(F)c3c(c2)O[C@@H](c2ccc(C4CC4)s2)n2c-3cc3cc(-c4cnc([C@@H]5CCCN5C(=O)[C@@H](NC(=O)OC)C5CC(C)(C)OC(C)(C)C5)[nH]4)ccc32)[nH]1)C(C)C	4 pM	2 pM	73 pM	7 pM	4 pM	47 pM	4 pM	–	–	–	–	–	–	7.7 h	7 mL/min/kg	0.7 µM·h	76 nM	5 nM	3.1%
COC(=O)N[C@H](C(=O)N1CCC[C@H]1c1ncc(-c2cc(F)c3c(c2)O[C@@H](c2ccc(C4CC4)s2)n2c-3cc3cc(-c4cnc([C@@H]5CCCN5C(=O)[C@@H](NC(=O)OC)C5CCOC6(CC6)C5)[nH]4)ccc32)[nH]1)C(C)C (stereo partly drawn)	6 pM	4 pM	36 pM	8 pM	4 pM	49 pM	7 pM	–	–	–	–	–	–	5.7 h	5 mL/min/kg	0.58 µM·h	57 nM	4 nM	1.9%
COC(=O)N[C@H](C(=O)N1CCC[C@H]1c1ncc(-c2cc(F)c3c(c2)O[C@@H](c2ccc(C4CC4)s2)n2c-3cc3cc(-c4cnc([C@@H]5CCCN5C(=O)[C@@H](NC(=O)OC)C5CCO[C@@H](C)C5)[nH]4)ccc32)[nH]1)C(C)C (stereo partly drawn)	5 pM	7 pM	23 pM	8 pM	7 pM	13 pM	2 pM	–	–	–	–	–	–	5.5 h	11 mL/min/kg	0.19 µM·h	21 nM	1 nM	1.3%
COC(=O)N[C@H](C(=O)N1CCC[C@H]1c1ncc(-c2cc(F)c3c(c2)O[C@@H](c2ccc(C4CC4)s2)n2c-3cc3cc(-c4cnc([C@@H]5CCCN5C(=O)[C@@H](NC(=O)OC)C5CC6CCC(C5)O6)[nH]4)ccc32)[nH]1)C(C)C (stereo partly drawn)	5 pM	4 pM	19 pM	12 pM	8 pM	28 pM	6 pM	–	–	–	–	–	–	3.9 h	13 mL/min/kg	0.33 µM·h	24 nM	3 nM	2.5%
COC(=O)N[C@H](C(=O)N1CCC[C@H]1c1ncc(-c2cc(F)c3c(c2)O[C@@H](c2cnc(C4CC4)s2)n2c-3cc3cc(-c4cnc([C@@H]5CCCN5C(=O)[C@@H](NC(=O)OC)[C@@H]5CCOC(C)(C)C5)[nH]4)ccc32)[nH]1)C(C)C	6 pM	6 pM	15 pM	15 pM	7 pM	29 pM	6 pM	–	–	–	–	–	–	4 h	9 mL/min/kg	0.51 µM·h	60 nM	4 nM	2.8%
